Screening results as filed in PubChem.
T cruzi growth = inhibitors of T. cruzi proliferation | inhibition, % at 8.34 µM | T. cruzi beta-gal in NIH3T3, GalScreen luminescence, 90 h | 77,000 tested, 5.9% active;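 active means mean inhibition above about 93%, with at least 55% of replicates each passing it, limit read from the data, passing the limit was not always enough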
IDH1 mut inh = inhibitors of human IDH1 R132H. inhibition, % at 10 µM. IDH1 R132H reductase, diaphorase/resazurin fluorescence, 60 min. AID 624101. 70,000 tested, 0.18% active. O75874; in the data active means inhibition above about 34%
KDM4C inh = blocks human GASC-1 (KDM4C) demethylase activity; Q9H3R0; GST-KDM4C 2-372, H3K9me3 peptide, LANCE TR-FRET; inhibition, % at 12.5 µM; 96,000 tested, 0.15% active; AID 720574;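 active means mean replicate inhibition above about 25%, with at least 55% of replicates also reaching it, limit read from the data, passing the limit was not always enough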
Target sequence (Q9H3R0 2-372 limits assumed): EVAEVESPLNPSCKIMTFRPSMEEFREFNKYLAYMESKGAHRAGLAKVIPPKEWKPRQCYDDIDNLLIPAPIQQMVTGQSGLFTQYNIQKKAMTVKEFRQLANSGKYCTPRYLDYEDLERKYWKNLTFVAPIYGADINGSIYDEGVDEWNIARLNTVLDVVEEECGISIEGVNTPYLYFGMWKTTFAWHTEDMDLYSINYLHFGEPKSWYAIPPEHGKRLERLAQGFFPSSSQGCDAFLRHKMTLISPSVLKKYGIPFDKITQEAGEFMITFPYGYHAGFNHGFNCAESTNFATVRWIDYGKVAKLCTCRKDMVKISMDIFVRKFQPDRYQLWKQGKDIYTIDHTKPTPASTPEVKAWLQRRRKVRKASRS
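System: N-terminal GST-fused human GASC-1 (KDM4C) fragment, residues 2-372; amount: enzyme final amount 10 nM; incubation: reaction 30 min RT, detection step 1 h RT; medium: HEPES buffer, pH 7.5, plus ascorbate; technique: LANCE TR-FRET, Eu antibody, ULight-streptavidin, EDTA, ex 340 nm, em 618/671 nm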
Pf Dd2 inh = inhibitors of Plasmodium falciparum Dd2 growth. P. falciparum Dd2 growth, SYBR Green, 72 h; active compounds read low. activity change, % at 10 µM. 94,000 tested, 2.3% active. AID 1159554; in the data active means activity change below about -80%
A number is an active result. Compounds with a hit are over-represented: about 5.8% of the library has one in this group of screens.

Results for N#C[C@H]1[C@@H](c2ccccc2-c2ccccc2F)[C@@H](CO)N1C(=O)Cc1ccccc1 ?
KDM4C inh: inactive; Pf Dd2 inh: inactive

How did COc1cccc(NC(=O)N(C)C[C@@H]2Oc3cc(-c4ccccc4OC)ccc3S(=O)(=O)N([C@H](C)CO)C[C@H]2C)c1 do in these assays?
KDM4C inh: inactive; Pf Dd2 inh: inactive

Results for C[C@H]1CN([C@@H](C)CO)S(=O)(=O)c2ccc(-c3cncnc3)cc2O[C@@H]1CN(C)C(=O)C1CCC1 ?
T cruzi growth: inactive; KDM4C inh: inactive; Pf Dd2 inh: inactive

Results for COc1ccc(S(=O)(=O)Nc2ccc3c(c2)C(=O)N([C@@H](C)CO)C[C@@H](C)[C@@H](CN(C)S(=O)(=O)c2ccc(Cl)cc2)OCCCC[C@H](C)O3)cc1 ?
T cruzi growth: inactive; KDM4C inh: inactive; Pf Dd2 inh: -84.9

How did COc1ccc(C#Cc2ccc([C@@H]3[C@H](CO)N4CCCCN(C(=O)Nc5ccccc5F)C[C@@H]34)cc2)cc1 do in these assays?
T cruzi growth: inactive; KDM4C inh: inactive; Pf Dd2 inh: -82

How did COc1ccc2c3c(n(C)c2c1)[C@@H](CO)NCC31CN(Cc2ccccc2Cl)C1 do in these assays?
KDM4C inh: inactive; Pf Dd2 inh: inactive

Results for CO[C@@H]1CN(C)C(=O)c2cc(NC(C)=O)ccc2OC[C@@H](C)N(Cc2cc(F)ccc2F)C[C@H]1C ?
T cruzi growth: inactive; IDH1 mut inh: inactive; KDM4C inh: inactive; Pf Dd2 inh: inactive

Results for C[C@H](CO)N1C[C@H](C)[C@@H](CN(C)S(=O)(=O)c2cccs2)Oc2ccc(NC(=O)Cc3cn(C)c4ccccc34)cc2CC1=O ?
T cruzi growth: inactive; IDH1 mut inh: inactive; KDM4C inh: inactive; Pf Dd2 inh: inactive

Results for C[C@H]1CCCCO[C@H](CN(C)S(=O)(=O)c2cccs2)[C@@H](C)CN([C@@H](C)CO)C(=O)c2cc(NC(=O)NC3CCCCC3)ccc2O1 ?
T cruzi growth: inactive; IDH1 mut inh: inactive; KDM4C inh: inactive; Pf Dd2 inh: inactive

Results for COc1ccc(S(=O)(=O)Nc2ccc3c(c2)C(=O)N([C@@H](C)CO)C[C@H](C)[C@@H](CN(C)C(=O)C2CCCCC2)OCCCC[C@@H](C)O3)cc1 ?
T cruzi growth: inactive; IDH1 mut inh: inactive; KDM4C inh: inactive; Pf Dd2 inh: -92

What do the screens show for `CCC(=O)N1[C@H](CO)[C@@H](c2ccccc2-c2cccc(C)c2)[C@@H]1C#N`?
KDM4C inh: inactive; Pf Dd2 inh: -86

How did Cc1ccc(S(=O)(=O)N(C)C[C@@H]2Oc3c(NC(=O)NC4CCCCC4)cccc3C(=O)N([C@@H](C)CO)C[C@H]2C)cc1 do in these assays?
T cruzi growth: inactive; KDM4C inh: inactive; Pf Dd2 inh: inactive

Results for C[C@@H]1CN([C@@H](C)CO)C(=O)c2cc(C#Cc3cccnc3)cnc2O[C@@H]1CN(C)Cc1cccnc1 ?
T cruzi growth: inactive; KDM4C inh: inactive; Pf Dd2 inh: inactive

How did O=C(C1CCOCC1)N1C[C@H]2[C@@H](c3ccccc31)[C@H](CO)N2C(=O)Cc1ccccc1 do in these assays?
T cruzi growth: inactive; KDM4C inh: 29; Pf Dd2 inh: inactive

What do the screens show for `CC(C)CC#Cc1ccc2c(c1)O[C@@H](CN(C)Cc1cccnc1)[C@H](C)CN([C@H](C)CO)S2(=O)=O`?
T cruzi growth: inactive; IDH1 mut inh: inactive; KDM4C inh: inactive

Results for C[C@H](CO)N1C[C@H](C)[C@H](CN(C)S(=O)(=O)c2ccccc2)Oc2ccc(NC(=O)c3ccncc3)cc2C1=O ?
T cruzi growth: inactive; KDM4C inh: inactive; Pf Dd2 inh: inactive

How did Cc1ccc(S(=O)(=O)N(C)C[C@@H]2OCCCC[C@H](C)Oc3ccc(NC(=O)c4ccccc4)cc3C(=O)N([C@@H](C)CO)C[C@H]2C)cc1 do in these assays?
T cruzi growth: inactive; KDM4C inh: inactive; Pf Dd2 inh: -83.6

What do the screens show for `C[C@H](CO)N1C[C@H](C)[C@H](CN(C)S(=O)(=O)c2ccc(C(F)(F)F)cc2)OCc2ccccc2-c2c(n(C)c3ccccc23)C1=O`?
KDM4C inh: inactive; Pf Dd2 inh: -93.9

Results for O=c1c(O[C@@H]2OC[C@H](O)[C@H](O)[C@H]2O)c(-c2ccc(O)c(O)c2)oc2cc(O)cc(O)c12 ?
IDH1 mut inh: inactive

Results for COc1ccc2c3c([nH]c2c1)[C@H](CO)N(Cc1cccc(Cl)c1)CC31CN(C(C)=O)C1 ?
KDM4C inh: inactive; Pf Dd2 inh: -83.3

Results for C[C@H]1CN([C@@H](C)CO)C(=O)Cc2cc(NS(=O)(=O)c3ccccc3)ccc2O[C@H]1CN(C)Cc1ccc(C(F)(F)F)cc1 ?
KDM4C inh: inactive; Pf Dd2 inh: inactive

Results for CN(C)C(=O)C[C@@H]1C[C@H]2c3cc(NC(=O)C4CCC4)ccc3O[C@H]2[C@H](CO)O1 ?
T cruzi growth: inactive; IDH1 mut inh: 51.6; KDM4C inh: 35.8; Pf Dd2 inh: inactive

What do the screens show for `COc1ccc(CN(C)C[C@@H]2Oc3c(NC(=O)CCCCCC(=O)Nc4ccccc4N)cccc3C(=O)N([C@H](C)CO)C[C@H]2C)cc1`?
KDM4C inh: inactive; Pf Dd2 inh: -90

What do the screens show for `C[C@@H]1CN([C@@H](C)CO)S(=O)(=O)c2ccc(-c3ccc(C(=O)N(C)C)cc3)cc2O[C@H]1CN(C)Cc1ccc2c(c1)OCO2`?
KDM4C inh: inactive; Pf Dd2 inh: -83.8

How did COc1ccc(NC(=O)N(C)C[C@H]2OCCCC[C@@H](C)Oc3ccc(NS(=O)(=O)c4ccc(F)cc4)cc3C(=O)N([C@@H](C)CO)C[C@H]2C)cc1 do in these assays?
T cruzi growth: inactive; IDH1 mut inh: inactive; KDM4C inh: inactive; Pf Dd2 inh: inactive

Results for O=C(c1ccccc1F)N1CC(=O)N2[C@H](C1)[C@@H](c1ccc(-c3cccnc3)cc1)[C@@H]2CO ?
KDM4C inh: inactive; Pf Dd2 inh: -86.7

What do the screens show for `CCCNC(=O)N1[C@@H](C#N)[C@H](c2ccccc2-c2ccccc2F)[C@@H]1CO`?
KDM4C inh: inactive; Pf Dd2 inh: -89

How did COc1ccccc1C#Cc1cnc2c(c1)C(=O)N([C@@H](C)CO)C[C@H](C)[C@H](CN(C)C(=O)CC1CC1)O2 do in these assays?
T cruzi growth: inactive; IDH1 mut inh: inactive; KDM4C inh: inactive; Pf Dd2 inh: inactive

How did CCCN(C)C[C@H]1OCCCC[C@@H](C)Oc2ccc(NC(=O)c3ccccc3)cc2C(=O)N([C@H](C)CO)C[C@H]1C do in these assays?
T cruzi growth: inactive; KDM4C inh: inactive; Pf Dd2 inh: inactive

What do the screens show for `COc1ccc2c3c([nH]c2c1)[C@H](CO)N(Cc1nccs1)CC31CN(C(=O)C2CCC2)C1`?
KDM4C inh: inactive; Pf Dd2 inh: inactive

Results for C[C@@H]1CN([C@@H](C)CO)C(=O)c2cc(NC(=O)Nc3ccc(C(F)(F)F)cc3)ccc2O[C@@H](C)CCCCO[C@@H]1CN(C)S(=O)(=O)c1ccc(Cl)cc1 ?
T cruzi growth: inactive; KDM4C inh: inactive; Pf Dd2 inh: -86

How did CCC(=O)N1[C@H](CN(CC)C(=O)c2cccc(F)c2)[C@H](c2ccccc2)[C@@H]1CO do in these assays?
T cruzi growth: inactive; KDM4C inh: inactive; Pf Dd2 inh: inactive

What do the screens show for `COc1ccc2c3c([nH]c2c1)[C@@H](CO)N(Cc1nccs1)CC31CCN(Cc2nccs2)CC1`?
KDM4C inh: inactive; Pf Dd2 inh: -90
